Results reported in ChEMBL document CHEMBL4261538, “Synthesis and molecular docking studies of xanthone attached amino acids as potential antimicrobial and anti-inflammatory agents” (Medchemcomm, 2017).

How the values were obtained:
[1] = tested on: Staphylococcus aureus; experiment: Antibacterial activity against Staphylococcus aureus at 25 ug/ml incubated for 24 hrs by agar well diffusion method; type: functional; conditions: read-out: DIZ
Outline: (§1)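 Bacteria grown in nutrient broth at 37 °C for 24 h, then subcultured at room temperature. Compounds dissolved in DMSO at 5 mg mL⁻¹ and 5–20 µL added to 6 mm wells, giving 25, 50, 75, 100 µg per well. Gentamicin was the positive control and DMSO the negative control. Plates held at 37 °C for 24 h, then inhibition zone diameter (mm) measured. Values are means of three determinations.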

[2] = tested on: Staphylococcus aureus; experiment: Antibacterial activity against Staphylococcus aureus at 50 ug/ml incubated for 24 hrs by agar well diffusion method; type: functional; conditions: read-out: DIZ; outline: as §1
[3] = tested on: Staphylococcus aureus; experiment: Antibacterial activity against Staphylococcus aureus at 75 ug/ml incubated for 24 hrs by agar well diffusion method; type: functional; conditions: read-out: DIZ; outline: as §1
[4] = tested on: Staphylococcus aureus; experiment: Antibacterial activity against Staphylococcus aureus at 100 ug/ml incubated for 24 hrs by agar well diffusion method; type: functional; conditions: read-out: DIZ; outline: as §1
[5] = tested on: Bacillus subtilis; experiment: Antibacterial activity against Bacillus subtilis at 25 ug/ml incubated for 24 hrs by agar well diffusion method; type: functional; conditions: read-out: DIZ; outline: as §1
[6] = tested on: Bacillus subtilis; experiment: Antibacterial activity against Bacillus subtilis at 50 ug/ml incubated for 24 hrs by agar well diffusion method; type: functional; conditions: read-out: DIZ; outline: as §1
[7] = tested on: Bacillus subtilis; experiment: Antibacterial activity against Bacillus subtilis at 75 ug/ml incubated for 24 hrs by agar well diffusion method; type: functional; conditions: read-out: DIZ; outline: as §1
[8] = tested on: Bacillus subtilis; experiment: Antibacterial activity against Bacillus subtilis at 100 ug/ml incubated for 24 hrs by agar well diffusion method; type: functional; conditions: read-out: DIZ; outline: as §1
[9] = tested on: Escherichia coli; experiment: Antibacterial activity against Escherichia coli at 25 ug/ml incubated for 24 hrs by agar well diffusion method; type: functional; conditions: read-out: DIZ; outline: as §1
[10] = tested on: Escherichia coli; experiment: Antibacterial activity against Escherichia coli at 50 ug/ml incubated for 24 hrs by agar well diffusion method; type: functional; conditions: read-out: DIZ; outline: as §1
[11] = tested on: Escherichia coli; experiment: Antibacterial activity against Escherichia coli at 75 ug/ml incubated for 24 hrs by agar well diffusion method; type: functional; conditions: read-out: DIZ; outline: as §1
[12] = tested on: Escherichia coli; experiment: Antibacterial activity against Escherichia coli at 100 ug/ml incubated for 24 hrs by agar well diffusion method; type: functional; conditions: read-out: DIZ; outline: as §1
[13] = tested on: Klebsiella pneumoniae; experiment: Antibacterial activity against Klebsiella pneumoniae at 25 ug/ml incubated for 24 hrs by agar well diffusion method; type: functional; conditions: read-out: DIZ; outline: as §1
[14] = tested on: Klebsiella pneumoniae; experiment: Antibacterial activity against Klebsiella pneumoniae at 50 ug/ml incubated for 24 hrs by agar well diffusion method; type: functional; conditions: read-out: DIZ; outline: as §1
[15] = tested on: Klebsiella pneumoniae; experiment: Antibacterial activity against Klebsiella pneumoniae at 75 ug/ml incubated for 24 hrs by agar well diffusion method; type: functional; conditions: read-out: DIZ; outline: as §1
[16] = tested on: Klebsiella pneumoniae; experiment: Antibacterial activity against Klebsiella pneumoniae at 100 ug/ml incubated for 24 hrs by agar well diffusion method; type: functional; conditions: read-out: DIZ; outline: as §1
[17] = tested on: Aspergillus niger; experiment: Antifungal activity against Aspergillus niger at 25 ug/ml incubated for 48 hrs by agar well diffusion method; type: functional; conditions: read-out: DIZ
Outline: (§2)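 Compounds dissolved in DMSO at 5 mg mL⁻¹ and 5–20 µL added to 6 mm wells, giving 25, 50, 75, 100 µg per well. Bavistin was the positive control and DMSO the negative control. Plates incubated at 28 °C for 48 h, then inhibition zone diameter (mm) measured. Values are means of three determinations.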

[18] = tested on: Aspergillus niger; experiment: Antifungal activity against Aspergillus niger at 50 ug/ml incubated for 48 hrs by agar well diffusion method; type: functional; conditions: read-out: DIZ; outline: as §2
[19] = tested on: Aspergillus niger; experiment: Antifungal activity against Aspergillus niger at 75 ug/ml incubated for 48 hrs by agar well diffusion method; type: functional; conditions: read-out: DIZ; outline: as §2
[20] = tested on: Aspergillus niger; experiment: Antifungal activity against Aspergillus niger at 100 ug/ml incubated for 48 hrs by agar well diffusion method; type: functional; conditions: read-out: DIZ; outline: as §2
[21] = tested on: Candida albicans; experiment: Antifungal activity against Candida albicans at 25 ug/ml incubated for 48 hrs by agar well diffusion method; type: functional; conditions: read-out: DIZ; outline: as §2
[22] = tested on: Candida albicans; experiment: Antifungal activity against Candida albicans at 50 ug/ml incubated for 48 hrs by agar well diffusion method; type: functional; conditions: read-out: DIZ; outline: as §2
[23] = tested on: Candida albicans; experiment: Antifungal activity against Candida albicans at 75 ug/ml incubated for 48 hrs by agar well diffusion method; type: functional; conditions: read-out: DIZ; outline: as §2
[24] = tested on: Candida albicans; experiment: Antifungal activity against Candida albicans at 100 ug/ml incubated for 48 hrs by agar well diffusion method; type: functional; conditions: read-out: DIZ; outline: as §2
[25] = tested on: Fusarium oxysporum; experiment: Antifungal activity against Fusarium oxysporum at 25 ug/ml incubated for 48 hrs by agar well diffusion method; type: functional; conditions: read-out: DIZ; outline: as §2
[26] = tested on: Fusarium oxysporum; experiment: Antifungal activity against Fusarium oxysporum at 50 ug/ml incubated for 48 hrs by agar well diffusion method; type: functional; conditions: read-out: DIZ; outline: as §2
[27] = tested on: Fusarium oxysporum; experiment: Antifungal activity against Fusarium oxysporum at 75 ug/ml incubated for 48 hrs by agar well diffusion method; type: functional; conditions: read-out: DIZ; outline: as §2
[28] = tested on: Fusarium oxysporum; experiment: Antifungal activity against Fusarium oxysporum at 100 ug/ml incubated for 48 hrs by agar well diffusion method; type: functional; conditions: read-out: DIZ; outline: as §2
[29] = tested on: Staphylococcus aureus; experiment: Antibacterial activity against Staphylococcus aureus incubated for 24 hrs by microdilution method; type: functional
[30] = tested on: Bacillus subtilis; experiment: Antibacterial activity against Bacillus subtilis incubated for 24 hrs by microdilution method; type: functional
[31] = tested on: Escherichia coli; experiment: Antibacterial activity against Escherichia coli incubated for 24 hrs by microdilution method; type: functional
[32] = tested on: Klebsiella pneumoniae; experiment: Antibacterial activity against Klebsiella pneumoniae incubated for 24 hrs by microdilution method; type: functional
[33] = tested on: Aspergillus niger; experiment: Antifungal activity against Aspergillus niger incubated for 48 to 72 hrs by microdilution method; type: functional
Outline: (§3)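 Sabouraud agar plates inoculated with fungal suspension at 10⁵ CFU mL⁻¹ plus serially diluted compounds and bavistin reference, both in DMSO. Incubated at 25 °C for 48–72 h. MIC is the lowest concentration completely inhibiting growth. Values are means of three determinations.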

[34] = tested on: Candida albicans; experiment: Antifungal activity against Candida albicans incubated for 48 to 72 hrs by microdilution method; type: functional; outline: as §3
[35] = tested on: Fusarium oxysporum; experiment: Antifungal activity against Fusarium oxysporum incubated for 48 to 72 hrs by microdilution method; type: functional; outline: as §3
[36] = tested on: Erythrocyte; experiment: Anti-inflammatory activity in human RBC assessed as inhibition of hypotonic solution-induced hemolysis after 10 mins by spectrophotometric method; type: functional, cell-based
Outline: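 Human blood (heparinized) washed with 0.9% saline, packed cells made into a 40% v/v stock in isotonic phosphate buffer (154 mM NaCl, 10 mM sodium phosphate, pH 7.4). Stock RBC mixed with hypotonic buffer (50 mM NaCl, 10 mM phosphate, pH 7.4) plus sample at 20–100 µg mL⁻¹.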

Question: Which zone of inhibition at 25 µg/mL [1] does the source give for `Cl.N[C@@H](Cc1ccccc1)C(=O)Oc1ccc2c(=O)c3ccccc3oc2c1` here?
Answer: 22 mm

Question: And the zone of inhibition at 50 µg/mL [2]?
Answer: 27 mm

Question: And the zone of inhibition at 75 µg/mL [3]?
Answer: 34 mm

Question: And the zone of inhibition at 100 µg/mL [4]?
Answer: 38 mm

Question: What about the zone of inhibition at 25 µg/mL [5] of the same compound?
Answer: 22 mm

Question: What about the zone of inhibition at 50 µg/mL [6] of the same compound?
Answer: 27 mm

Question: What about the zone of inhibition at 75 µg/mL [7] of the same compound?
Answer: 34 mm

Question: And the zone of inhibition at 100 µg/mL [8]?
Answer: 38 mm

Question: What about the zone of inhibition at 25 µg/mL [9] of the same compound?
Answer: 20 mm

Question: And the zone of inhibition at 50 µg/mL [10]?
Answer: 27 mm

Question: And the zone of inhibition at 75 µg/mL [11]?
Answer: 34 mm

Question: And the zone of inhibition at 100 µg/mL [12]?
Answer: 37 mm

Question: And the zone of inhibition at 25 µg/mL [13]?
Answer: 23 mm

Question: What about the zone of inhibition at 50 µg/mL [14] of the same compound?
Answer: 29 mm

Question: And the zone of inhibition at 75 µg/mL [15]?
Answer: 34 mm

Question: And the zone of inhibition at 100 µg/mL [16]?
Answer: 40 mm

Question: What about the zone of inhibition at 25 µg/mL [17] of the same compound?
Answer: 20 mm

Question: What about the zone of inhibition at 50 µg/mL [18] of the same compound?
Answer: 30 mm

Question: And the zone of inhibition at 75 µg/mL [19]?
Answer: 36 mm

Question: What about the zone of inhibition at 100 µg/mL [20] of the same compound?
Answer: 41 mm

Question: And the zone of inhibition at 25 µg/mL [21]?
Answer: 24 mm

Question: And the zone of inhibition at 50 µg/mL [22]?
Answer: 28 mm

Question: What about the zone of inhibition at 75 µg/mL [23] of the same compound?
Answer: 34 mm

Question: And the zone of inhibition at 100 µg/mL [24]?
Answer: 40 mm

Question: And the zone of inhibition at 25 µg/mL [25]?
Answer: 20 mm

Question: What about the zone of inhibition at 50 µg/mL [26] of the same compound?
Answer: 25 mm

Question: What about the zone of inhibition at 75 µg/mL [27] of the same compound?
Answer: 30 mm

Question: And the zone of inhibition at 100 µg/mL [28]?
Answer: 36 mm

Question: What about the MIC [29] of the same compound?
Answer: 22 µg/mL

Question: What about the MIC [30] of the same compound?
Answer: 22 µg/mL

Question: And the MIC [31]?
Answer: 22 µg/mL

Question: What about the MIC [32] of the same compound?
Answer: 24 µg/mL

Question: And the MIC [33]?
Answer: 26 µg/mL

Question: And the MIC [34]?
Answer: 28 µg/mL

Question: What about the MIC [35] of the same compound?
Answer: 26 µg/mL

Question: And the IC50 [36]?
Answer: 38 µg/mL
